Measured values: ChEMBL document CHEMBL1795212, “Synthesis and in vitro antimalarial activity of tetraoxane-amine/amide conjugates” (Eur J Med Chem, 2011)

Assays:
Plasmodium falciparum [1] = experiment: Antimalarial activity against Plasmodium falciparum W2 assessed as plasmodial LDH activity after 72 hrs; assay type: functional, organism-based
Summary of the method: (§1)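 P. falciparum D6 (chloroquine-sensitive) and W2 (chloroquine-resistant) clones screened in vitro alongside Vero cytotoxicity, up to a highest concentration of 12.5; IC50 determined.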

Plasmodium falciparum [2] = experiment: Antimalarial activity against Plasmodium falciparum D6 assessed as plasmodial LDH activity after 72 hrs; assay type: functional, organism-based; summary of the method: as §1
Vero = experiment: Cytotoxicity against african green monkey Vero cells at 12.5 uM; assay type: cell-based; conditions: chlorocebus sabaeus
Summary of the method: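 Mammalian kidney Vero cells screened in vitro for cytotoxicity, in parallel with the antimalarial screen, up to a highest concentration of 12.5.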

[3] = Selectivity index, IC50 for african green monkey Vero cells to IC50 for Plasmodium falciparum D6; assay type: functional
Summary of the method: (§2)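 Selectivity index is the cytotoxicity IC50 in Vero cells divided by the antimalarial IC50 against the stated P. falciparum clone (D6 or W2).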

[4] = Selectivity index, IC50 for african green monkey Vero cells to IC50 for Plasmodium falciparum W2; assay type: functional; summary of the method: as §2
[5] = Plasmodium falciparum, W2, 72 h, read-out: IC50
[6] = Plasmodium falciparum, D6, 72 h, read-out: IC50

SMILES	IC50 (Plasmodium falciparum [1]; [5]) [nM]	IC50 (Plasmodium falciparum [2]; [6]) [nM]	Activity (Vero)	Ratio IC50 [3]	Ratio IC50 [4]	IC50 (Plasmodium falciparum [1])	IC50 (Plasmodium falciparum [2])
O=Cc1ccc(C2OOC(c3ccccc3)OO2)cc1 (stereo not given)	> 17500	13200	Non-toxic	>1.3	>1	–	–
Cc1cccc(C2OOC(c3ccc(C=O)cc3)OO2)c1 (stereo not given)	–	–	Non-toxic	–	–	Not Active	Not Active
Cc1ccccc1C1OOC(c2ccc(C=O)cc2)OO1 (stereo not given)	–	–	Non-toxic	–	–	Not Active	Not Active
CCc1ccc(C2OOC(c3ccc(C=O)cc3)OO2)cc1 (stereo not given)	5990	10900	Non-toxic	>1.4	>2.6	–	–
CC(C)c1ccc(C2OOC(c3ccc(C=O)cc3)OO2)cc1 (stereo not given)	3110	6990	Non-toxic	>2.2	>4.9	–	–
Cc1ccc(C2OOC(c3ccc(/C=N/C4CCCCC4)cc3)OO2)cc1 (stereo not given)	1850	1900	Non-toxic	>6.8	>7	–	–
Cc1ccc(C2OOC(c3ccc(/C=N\c4ccccc4)cc3)OO2)cc1 (stereo not given)	5530	7740	Non-toxic	>1.7	>2.4	–	–
Cc1ccc(C2OOC(c3ccc(/C=N/Cc4ccccc4)cc3)OO2)cc1 (stereo not given)	6400	4800	Non-toxic	>2.6	>2	–	–
Cc1ccc(C2OOC(c3ccc(/C=N/CCc4ccccc4)cc3)OO2)cc1 (stereo not given)	1490	1540	Non-toxic	>7.9	>8.2	–	–
Cc1ccc(C2OOC(c3ccc(/C=N\c4ccc(Cl)cc4)cc3)OO2)cc1 (stereo not given)	1460	1460	Non-toxic	>8.2	>8.2	–	–
Cc1ccc(C2OOC(c3ccc(/C=N\c4ccc(Br)cc4)cc3)OO2)cc1 (stereo not given)	4090	7950	Non-toxic	>1.4	>2.6	–	–
Cc1ccc(C2OOC(c3ccc(/C=N\c4ccccc4S)cc3)OO2)cc1 (stereo not given)	5080	6860	Non-toxic	>1.8	>2.4	–	–
Cc1ccc(C2OOC(c3ccc(/C=N\CCO)cc3)OO2)cc1 (stereo not given)	2370	2820	Non-toxic	>5.1	>6.1	–	–
Cc1ccc(C2OOC(c3ccc(/C=N\N)cc3)OO2)cc1 (stereo not given)	1260	2590	Non-toxic	>9	>9	–	–
Cc1ccc(C2OOC(c3ccc(CNCc4ccccc4)cc3)OO2)cc1 (stereo not given)	3440	3440	Non-toxic	>3.7	>3.7	–	–
Cc1ccc(C2OOC(c3ccc(CNCCc4ccccc4)cc3)OO2)cc1 (stereo not given)	6390	7670	Non-toxic	>1.6	>1.9	–	–
Cc1ccc(C2OOC(c3ccc(CNc4ccccc4S)cc3)OO2)cc1 (stereo not given)	1590	2190	Non-toxic	>5.5	>7.6	–	–
OCc1ccc(C2OOC(c3ccccc3)OO2)cc1 (stereo not given)	1820	3090	Non-toxic	>5.6	>9.5	–	–
Cc1ccc(C2OOC(c3ccc(CO)cc3)OO2)cc1 (stereo not given)	2420	1830	Non-toxic	>9	>6.8	–	–
Cc1cccc(C2OOC(c3ccc(CO)cc3)OO2)c1 (stereo not given)	1380	1280	Non-toxic	>12.9	>11.9	–	–
Cc1ccccc1C1OOC(c2ccc(CO)cc2)OO1 (stereo not given)	1900	2150	Non-toxic	>7.7	>8.7	–	–
CCc1ccc(C2OOC(c3ccc(CO)cc3)OO2)cc1 (stereo not given)	1090	1580	Non-toxic	9.9	14.4	–	–
CC(C)c1ccc(C2OOC(c3ccc(CO)cc3)OO2)cc1 (stereo not given)	1890	2020	Non-toxic	>7.4	>7.9	–	–
Cc1ccc(C2OOC(c3ccc(COS(C)(=O)=O)cc3)OO2)cc1 (stereo not given)	8180	7640	Non-toxic	>1.7	>1.6	–	–
CCc1ccc(C2OOC(c3ccc(COS(C)(=O)=O)cc3)OO2)cc1 (stereo not given)	3940	4990	Non-toxic	>2.5	>3.2	–	–

SMILES	IC50 (Plasmodium falciparum [1]; [5]) [nM]	IC50 (Plasmodium falciparum [2]; [6]) [nM]	Activity (Vero)	Ratio IC50 [3]	Ratio IC50 [4]	IC50 (Plasmodium falciparum [1])	IC50 (Plasmodium falciparum [2])
Cc1ccc(C2OOC(c3ccc(CNc4ccccc4)cc3)OO2)cc1 (stereo not given)	1590	1840	Non-toxic	>7.1	>8.2	–	–
Cc1ccc(C2OOC(c3ccc(CNc4cccc5ccccc45)cc3)OO2)cc1 (stereo not given)	–	–	Non-toxic	–	–	Not Active	Not Active
Cc1ccc(C2OOC(c3ccc(CN(C)c4ccccc4)cc3)OO2)cc1 (stereo not given)	2110	1510	Non-toxic	>8.4	>6	–	–
Cc1ccc(NCc2ccc(C3OOC(c4ccc(C)cc4)OO3)cc2)cc1 (stereo not given)	–	–	Non-toxic	–	–	Not Active	Not Active
Cc1ccc(C2OOC(c3ccc(CNc4cccc(C)c4)cc3)OO2)cc1 (stereo not given)	2380	2640	Non-toxic	>4.8	>5.3	–	–
Cc1ccc(C2OOC(c3ccc(CNc4ccccc4C)cc3)OO2)cc1 (stereo not given)	–	–	Non-toxic	–	–	Not Active	Not Active
Cc1ccc(C2OOC(c3ccc(CNc4c(C)cccc4C)cc3)OO2)cc1 (stereo not given)	1450	1480	Non-toxic	>8.2	>8.4	–	–
CCc1ccc(NCc2ccc(C3OOC(c4ccc(C)cc4)OO3)cc2)cc1 (stereo not given)	2350	3320	Non-toxic	>3.7	>5.2	–	–
Cc1ccc(C2OOC(c3ccc(CNc4ccc(C(C)C)cc4)cc3)OO2)cc1 (stereo not given)	3200	2390	Non-toxic	>4.9	>3.7	–	–
CCCc1ccc(NCc2ccc(C3OOC(c4ccc(C)cc4)OO3)cc2)cc1 (stereo not given)	4190	5670	Non-toxic	>2.3	>2.8	–	–
Cc1ccc(C2OOC(c3ccc(CNc4ccc(F)cc4)cc3)OO2)cc1 (stereo not given)	2350	2090	Non-toxic	>6	>5.3	–	–
Cc1ccc(C2OOC(c3ccc(CNc4cccc(F)c4)cc3)OO2)cc1 (stereo not given)	1830	2460	Non-toxic	>5.1	>6.8	–	–
Cc1ccc(C2OOC(c3ccc(CNc4ccccc4F)cc3)OO2)cc1 (stereo not given)	1830	1880	Non-toxic	>6.6	>6.8	–	–
Cc1ccc(C2OOC(c3ccc(CNc4ccc(Cl)cc4)cc3)OO2)cc1 (stereo not given)	1700	1790	Non-toxic	>6.8	>7	–	–
Cc1ccc(C2OOC(c3ccc(CNc4cccc(Cl)c4)cc3)OO2)cc1 (stereo not given)	–	–	Non-toxic	–	–	Not Active	Not Active
Cc1ccc(C2OOC(c3ccc(CNc4ccccc4Cl)cc3)OO2)cc1 (stereo not given)	2760	2510	Non-toxic	>4.8	>4.3	–	–
Cc1ccc(C2OOC(c3ccc(CNc4cc(Cl)c(Cl)cc4Cl)cc3)OO2)cc1 (stereo not given)	6420	8570	Non-toxic	>1.2	>1.6	–	–
CCc1ccc(C2OOC(c3ccc(C(=O)O)cc3)OO2)cc1 (stereo not given)	–	–	Non-toxic	–	–	Not Active	Not Active
Cc1ccc(C2OOC(c3ccc(C(=O)NCCO)cc3)OO2)cc1 (stereo not given)	–	–	Non-toxic	–	–	Not Active	Not Active
Cc1ccc(C2OOC(c3ccc(C(=O)NCCCO)cc3)OO2)cc1 (stereo not given)	–	–	Non-toxic	–	–	Not Active	Not Active
Cc1ccc(C2OOC(c3ccc(C(=O)NCCCCCCO)cc3)OO2)cc1 (stereo not given)	–	–	Non-toxic	–	–	Not Active	Not Active
CCCCNC(=O)c1ccc(C2OOC(c3ccc(C)cc3)OO2)cc1 (stereo not given)	–	–	Non-toxic	–	–	Not Active	Not Active
CCCCCNC(=O)c1ccc(C2OOC(c3ccc(CC)cc3)OO2)cc1 (stereo not given)	–	–	Non-toxic	–	–	Not Active	Not Active
Cc1ccc(C2OOC(c3ccc(C=O)cc3)OO2)cc1 (stereo not given)	–	–	Non-toxic	–	–	Not Active	Not Active
CCN(CC)CCCC(C)Nc1ccnc2cc(Cl)ccc12 (stereo not given) [CHLOROQUINE]	–	–	Non-toxic	–	–	–	–
